Measured values published in ChEMBL document CHEMBL1629709, “Inhibition of melanogenesis and oxidation by protocatechuic acid from Origanum vulgare (oregano)” (J Nat Prod, 2010).
≈ marks a conversion by molar mass, not a printed value. Calls of active or inactive are those of the source. No cut-off for these calls is given here.

How the values were obtained:
[1] = Antioxidant activity in mouse BNL-CL2 cells assessed as inhibition of H2O2-induced ROS production at 20 ug/ml by DCFHDA assay; assay type: functional; details: BNL CL.2, values are per cent of control
Summary of the method: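 BNLCL2 cells (1 × 10^5 cells/mL) exposed 24 h to 20 µg/mL agent. Detached, washed, loaded with 10 µM DCFH-DA in PBS for 30 min at 37 °C, then stimulated with 0.1 mM H2O2 for 30 min at 37 °C. DCF fluorescence read at ex 504/em 524 nm against H2O2-treated cells. Independent triplicates.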

[2] = test system: B16; assay: Effect on nuclear morphology of mouse B16 cells at 20 ug/ml after 72 hrs by Hoechst 33342 staining in presence of alpha-MSH; assay type: ADME, cell-based; details: b16, 72 h
Summary of the method: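 B16 cells (1 × 10^5 cells/mL) given α-MSH (1 µM) alone or with 20 µg/mL compound for 72 h. Fixed in 4% paraformaldehyde, nuclei stained with 0.1 µg/mL Hoechst 33342, and viewed by inverted fluorescence microscopy (200×).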

[3] = test system: B16; assay: Antimelanogenic activity in mouse B16 cells assessed as decrease in MC1R expression at 20 ug/ml after 72 hrs by Western blotting; assay type: functional, cell-based
Summary of the method: (§1)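 B16 cells (1 × 10^5 cells/mL) given α-MSH (1 µM) alone as control or α-MSH plus 20 µg/mL compound, 72 h. Lysis at 4 °C for 20 min in Tris-HCl pH 7.5 buffer with 1% Triton X-100, EGTA, NaCl and PMSF. 40 µg protein run on 12.5% SDS-PAGE and transferred to nitrocellulose. Blocked in 5% skim milk. Probed with target and β-actin antibodies, HRP secondary, ECL detection.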

[4] = molecular target: T1, Tyrosinase (Mus musculus) (UniProt P11344); assay: Inhibition of DOPA oxidase activity of tyrosinase in mouse B16 cells at 10 to 20 ug/ml after 72 hrs by colorimetry; assay type: cell-based
T1 sequence (whole entry): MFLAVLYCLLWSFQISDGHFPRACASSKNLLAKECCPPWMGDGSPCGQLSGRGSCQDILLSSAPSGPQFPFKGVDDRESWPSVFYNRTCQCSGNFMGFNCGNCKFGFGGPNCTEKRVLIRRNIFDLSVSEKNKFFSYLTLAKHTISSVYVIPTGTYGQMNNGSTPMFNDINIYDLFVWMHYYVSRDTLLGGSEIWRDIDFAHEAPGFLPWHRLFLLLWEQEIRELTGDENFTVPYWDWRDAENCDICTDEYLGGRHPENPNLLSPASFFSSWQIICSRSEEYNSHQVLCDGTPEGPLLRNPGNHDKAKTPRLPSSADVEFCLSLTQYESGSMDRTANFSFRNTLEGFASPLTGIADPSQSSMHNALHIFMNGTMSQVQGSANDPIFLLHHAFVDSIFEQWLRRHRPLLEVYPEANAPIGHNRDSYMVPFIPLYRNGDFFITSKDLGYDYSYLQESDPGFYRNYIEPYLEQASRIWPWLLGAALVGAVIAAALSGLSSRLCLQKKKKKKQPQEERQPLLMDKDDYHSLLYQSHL
Summary of the method: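 B16 cells (1 × 10^5 cells/mL) plated ≥24 h, then α-MSH (1 µM) alone or with 10 or 20 µg/mL agent for 72 h. Lysed in 50 mM sodium phosphate pH 6.8 with 1% Triton X-100 and freeze-thawed. Substrate of 6.3 mM MBTH, 1.1 mM DOPA, pH 7.1 buffer with 4% DMF added. 37 °C for 4 h, A508 read against α-MSH control; independent triplicates.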

[5] = test system: Liver; assay: Antioxidant activity in mouse liver assessed as inhibition of Fe2+/ascorbate-induced lipid peroxidation up to 100 ug/ml by TBARS assay relative to control; assay type: functional, tissue-based
Summary of the method: (§2)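 Male ICR mice, 7 weeks, 30–35 g. Liver or brain homogenized 1:1 (w/v) in ice-cold 40 mM Tris-HCl pH 7.4 and spun at 3000g. Supernatant incubated with sample (20 or 100 µg/mL), 10 µM FeSO4 and 0.1 mM ascorbic acid, 37 °C for 1 h. TCA then TBA added, 80 °C for 20 min, A532 of MDA-TBA read with MDA standard; % inhibition versus control.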

[6] = test system: B16; assay: Antimelanogenic activity in mouse B16 cells assessed as decrease in MITF expression at 20 ug/ml after 72 hrs by Western blotting; assay type: functional, cell-based; summary of the method: as §1
[7] = test system: Radical scavenging activity; assay: Antioxidant activity assessed as DPPH radical scavenging activity after 30 mins; assay type: functional
Summary of the method: (§3)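 Sample (100 µL) added to 900 µL of 0.1 mM ethanolic DPPH and kept 30 min in the dark, then A517 read. Scavenging (%) = (1 − Asample/Acontrol) × 100. Control lacks test agent; ascorbic acid used as standard. EC50 estimated from the % inhibition versus concentration plot; mean ± SD, n = 3.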

[8] = test system: B16; assay: Antimelanogenic activity in mouse B16 cells assessed as decrease in tyrosinase expression at 20 ug/ml after 72 hrs by Western blotting; assay type: functional, cell-based; summary of the method: as §1
[9] = test system: Hs68; assay: Cytotoxicity against human HS68 cells up to 100 ug/ml after 72 hrs by MTT assay; assay type: cell-based; details: hs68, 72 h
Summary of the method: (§4)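 B16 or Hs68 cells (1 × 10^4/well) seeded ≥24 h in DMEM with 10% FBS, then treated 72 h with 0, 5, 10, 20, 50, 100 µg/mL. MTT (0.5 mg/mL) for 4 h, formazan dissolved in DMSO, A570 read. Viability given as % of 0.1% DMSO vehicle culture; independent triplicates, mean ± SD.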

[10] = test system: Brain; assay: Antioxidant activity in mouse brain assessed as Fe2+/ascorbate-induced lipid peroxidation up to 100 ug/ml by TBARS assay relative to control
[11] = test system: Radical scavenging activity; assay: Antioxidant activity assessed as DPPH radical scavenging activity at 5 ug/ml after 30 mins; assay type: functional; summary of the method: as §3
[12] = Antioxidant activity assessed as trolox equivalent of ABTS radical scavenging activity after 12 to 16 hrs; assay type: functional
Summary of the method: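 ABTS (7 mM) oxidized with 2.45 mM potassium persulfate (final) in the dark at room temperature for 12–16 h. Diluted with ethanol to A734 0.70 ± 0.02 at 30 °C. 0.1 mL sample added to 2.9 mL, 20 min at 30 °C, A734 read. TEAC reported as mg Trolox/g, from the concentration giving the same absorbance change as 1 mg Trolox.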

[13] = test system: Radical scavenging activity; assay: Antioxidant activity assessed as DPPH radical scavenging activity at 1 ug/ml after 30 mins; assay type: functional; summary of the method: as §3
[14] = test system: B16; assay: Antimelanogenic activity in mouse B16 cells assessed as decrease in MCIR expression at 20 ug/ml after 72 hrs by flow cytometry assay; assay type: functional; details: B16, 72 h
Summary of the method: (§5)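 B16 cells (1 × 10^5 cells/mL) given α-MSH (1 µM) alone or with 20 µg/mL compound for 72 h. Mouse primary antibodies (1:300) 45 min at 4 °C, FITC anti-mouse IgG (1:500) 30 min at 4 °C. Read by flow cytometry against a normal mouse IgG1 isotype control; n = 3.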

[15] = test system: Radical scavenging activity; assay: Antioxidant activity assessed as DPPH radical scavenging activity at 10 ug/ml after 30 mins; assay type: functional; summary of the method: as §3
[16] = test system: B16; assay: Antimelanogenic activity in mouse B16 cells assessed as decrease in tyrosinase expression at 20 ug/ml after 72 hrs by flow cytometry assay; assay type: functional; details: B16, 72 h; summary of the method: as §5
[17] = molecular target: T1, Tyrosinase (Mus musculus); assay: Inhibition of tyrosinase in mouse B16 cells at 10 to 20 ug/ml after 72 hrs by spectrophotometry; assay type: cell-based
Summary of the method: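 B16 cells (1 × 10^5 cells/mL) plated ≥24 h, then α-MSH (1 µM) alone or with 10 or 20 µg/mL agent for 72 h. Lysed in 50 mM sodium phosphate pH 6.8 with 1% Triton X-100 and freeze-thawed. 100 µL of 10 mM DOPA added, 37 °C for 4 h, DOPA oxidation read at A475 against α-MSH control; independent triplicates.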

[18] = test system: B16; assay: Antimelanogenic activity in mouse B16 cells assessed as decrease in TRP1 expression at 20 ug/ml after 72 hrs by Western blotting; assay type: functional, cell-based; summary of the method: as §1
[19] = test system: Liver; assay: Antioxidant activity in mouse liver assessed as inhibition of Fe2+/ascorbate-induced lipid peroxidation up to 20 ug/ml by TBARS assay relative to control; assay type: functional, tissue-based; summary of the method: as §2
[20] = test system: B16; assay: Antimelanogenic activity in mouse B16 cells assessed as decrease in TRP2 expression at 20 ug/ml after 72 hrs by Western blotting; assay type: functional, cell-based; summary of the method: as §1
[21] = test system: Radical scavenging activity; assay: Antioxidant activity assessed as DPPH radical scavenging activity at 100 ug/ml after 30 mins; assay type: functional; summary of the method: as §3
[22] = test system: B16; assay: Antimelanogenic activity in mouse B16 cells assessed as decrease in TRP2 expression at 20 ug/ml after 72 hrs by flow cytometry assay; assay type: functional; details: B16, 72 h; summary of the method: as §5
[23] = test system: B16; assay: Antimelanogenic activity in mouse B16 cells assessed as decrease in MITF expression at 20 ug/ml after 72 hrs by flow cytometry assay; assay type: functional; details: B16, 72 h; summary of the method: as §5
[24] = Antioxidant activity assessed as reducing capacity of the compound up to 100 ug/ml after 20 mins; assay type: functional
Summary of the method: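 Sample (0.2 mL; 0, 1, 5, 10, 20, 100 µg/mL) mixed with sodium phosphate buffer pH 6.6 and 1% potassium ferricyanide, 50 °C for 20 min. 10% TCA added, centrifuged at 10000g for 10 min. Upper layer mixed with water and 0.1% FeCl3. A700 taken directly as reducing power; ascorbic acid standard; mean ± SD, n = 3.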

[25] = test system: B16; assay: Antimelanogenic activity in mouse B16 cells assessed as decrease in TRP1 expression at 20 ug/ml after 72 hrs by flow cytometry assay; assay type: functional; details: B16, 72 h; summary of the method: as §5
[26] = test system: Radical scavenging activity; assay: Antioxidant activity assessed as DPPH radical scavenging activity at 20 ug/ml after 30 mins; assay type: functional; summary of the method: as §3
[27] = Antioxidant activity assessed as ferrous ion chelating effect after 10 mins; assay type: functional
Summary of the method: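 Ferrozine method. 10 µL sample with 20 µL of 2 mM FeCl2 for 5 min, then 40 µL of 5 mM ferrozine added and volume brought to 1 mL with water. Shaken and held 10 min at room temperature, A562 read. EDTA as positive control. Chelation (%) = (1 − Asample/Acontrol) × 100.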

[28] = test system: B16; assay: Antimelanogenic activity in mouse B16 cells assessed as inhibition of alpha-MSH-induced melanin formation after 72 hrs by spectrophotometry; assay type: functional, cell-based
Summary of the method: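 B16 cells (1 × 10^5 cells/mL) grown 24 h, then α-MSH (1 µM) plus 10 or 20 µg/mL compound in phenol red-free DMEM for 72 h. Melanin released into the medium read at OD 405 nm and expressed as % of 0.1% DMSO vehicle control. Independent triplicate experiments, mean ± SD.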

[29] = test system: B16; assay: Cytotoxicity against mouse B16 cells up to 100 ug/ml after 72 hrs by MTT assay; assay type: cell-based; details: b16, 72 h; summary of the method: as §4
[30] = Antioxidant activity assessed as inhibition of Fe2+/ascorbate-induced lipid peroxidation by TBA assay; assay type: functional
Summary of the method: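 Commercial liposomes (225–250 nm) with 10 mM FeSO4 and 10 mM ascorbic acid (11 µL each) plus compound in 50 mM sodium phosphate buffer pH 7.4, 2.5 mL final volume, 37 °C for 1 h. Stopped with TBA/TCA and EDTA, then heated at 100 °C for 20 min. Centrifuged and MDA adduct read at A532. Four replicates; inhibition (%) = (1 − Asample/Acontrol) × 100.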

SMILES	response, % of control at 20 µg/mL [1]	inhibition [4]	EC50 [7]	Activity [9]	Activity [11]	EC50 [12]	Activity [13]	Activity [15]	inhibition [17]	Activity [21]	Activity [26]	Activity [29]	also measured
Cc1c(C)c2c(c(C)c1O)CCC(C)(C(=O)O)O2 (configuration not stated) [TROLOX]	81.2%												
O=C(O)c1ccc(O)c(O)c1 [PROTOCATECHUIC ACID]	85.1%	57.4%	2.1 µg/mL (≈ 13.6 µM)	Non-toxic	68.4%	4 µg/mL	43%	70.4%	22.2%	82.7%	74.6%	Non-toxic	Activity [2]: Non-toxic; inhibition [3]: Active; Activity [5]: Dose-dependent effect; inhibition [6]: Active; inhibition [8]: Active; MDA-TBA level relative to control [10]: 14.9%; inhibition at 20 µg/mL [14]: 21.1%; inhibition at 20 µg/mL [16]: 34.8%; inhibition [18]: Active; Activity [19]: Dose-dependent effect; inhibition [20]: Active; inhibition at 20 µg/mL [22]: 29.3%; inhibition at 20 µg/mL [23]: 46.6%; Activity [24]: inactive; inhibition at 20 µg/mL [25]: 54.6%; Activity [27]: inactive; inhibition [28]: Dose-dependent effect; inhibition [30]: Dose-dependent effect
O=C1O[C@H]([C@@H](O)CO)C(O)=C1O [ASCORBIC ACID]	102%	41.7%	4.2 µg/mL (≈ 23.8 µM)	Toxic	62.5%	4.9 µg/mL	0%	71.3%	29.8%	87.6%	81.4%	Toxic	
OC[C@H]1O[C@@H](Oc2ccc(O)cc2)[C@H](O)[C@@H](O)[C@@H]1O [ARBUTIN]		30.9%		Toxic					33.1%			Toxic	
